For assay [1], the target named is T1, Histone deacetylase 7 (Homo sapiens) (UniProt Q8WUI4).
T1 sequence (whole entry): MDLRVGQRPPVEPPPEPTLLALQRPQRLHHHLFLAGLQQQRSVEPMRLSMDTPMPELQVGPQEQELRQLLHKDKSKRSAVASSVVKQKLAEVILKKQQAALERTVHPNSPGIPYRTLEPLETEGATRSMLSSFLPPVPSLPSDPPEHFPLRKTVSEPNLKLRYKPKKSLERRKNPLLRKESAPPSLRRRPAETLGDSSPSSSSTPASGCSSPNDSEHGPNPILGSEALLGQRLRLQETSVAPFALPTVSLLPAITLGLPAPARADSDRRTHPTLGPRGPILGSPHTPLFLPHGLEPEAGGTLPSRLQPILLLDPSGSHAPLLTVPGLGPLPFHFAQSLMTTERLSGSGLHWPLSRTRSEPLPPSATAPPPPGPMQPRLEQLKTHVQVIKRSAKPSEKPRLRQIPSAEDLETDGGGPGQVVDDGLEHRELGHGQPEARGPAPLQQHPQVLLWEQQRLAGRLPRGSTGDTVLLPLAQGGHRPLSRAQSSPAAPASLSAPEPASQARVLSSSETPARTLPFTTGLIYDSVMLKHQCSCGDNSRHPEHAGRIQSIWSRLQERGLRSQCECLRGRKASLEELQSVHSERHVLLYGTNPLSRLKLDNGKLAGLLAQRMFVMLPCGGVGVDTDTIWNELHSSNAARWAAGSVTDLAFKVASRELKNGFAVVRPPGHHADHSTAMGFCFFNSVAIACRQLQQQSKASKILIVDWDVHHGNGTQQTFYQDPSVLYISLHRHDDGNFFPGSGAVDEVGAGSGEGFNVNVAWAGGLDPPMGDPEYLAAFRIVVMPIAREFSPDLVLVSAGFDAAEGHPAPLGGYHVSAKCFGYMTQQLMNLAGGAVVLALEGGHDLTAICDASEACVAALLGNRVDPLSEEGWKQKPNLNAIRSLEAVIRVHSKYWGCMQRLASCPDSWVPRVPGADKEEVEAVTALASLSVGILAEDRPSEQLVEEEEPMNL
In words: Inhibition of human recombinant HDAC7 using fluorogenic trifluoroacetyl lysine as substrate at 10 uM by fluorescence method. Summed up:
(§1)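 Selectivity profile across HDAC isoforms 1–11 at a single concentration of 10 μM, run in duplicate.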

The target of assay [2] is Histone deacetylase 1 (Homo sapiens, UniProt Q13547). In words: Inhibition of human recombinant HDAC1 using fluorogenic peptide p53 residues 379-382 (RHKK(Ac)AMC) as residues at 10 uM by fluorescence method. Summed up:
as §1

The target of assay [3] is T2, Protein deacetylase HDAC6 (Homo sapiens, UniProt Q9UBN7).
T2 sequence (Q9UBN7 whole entry): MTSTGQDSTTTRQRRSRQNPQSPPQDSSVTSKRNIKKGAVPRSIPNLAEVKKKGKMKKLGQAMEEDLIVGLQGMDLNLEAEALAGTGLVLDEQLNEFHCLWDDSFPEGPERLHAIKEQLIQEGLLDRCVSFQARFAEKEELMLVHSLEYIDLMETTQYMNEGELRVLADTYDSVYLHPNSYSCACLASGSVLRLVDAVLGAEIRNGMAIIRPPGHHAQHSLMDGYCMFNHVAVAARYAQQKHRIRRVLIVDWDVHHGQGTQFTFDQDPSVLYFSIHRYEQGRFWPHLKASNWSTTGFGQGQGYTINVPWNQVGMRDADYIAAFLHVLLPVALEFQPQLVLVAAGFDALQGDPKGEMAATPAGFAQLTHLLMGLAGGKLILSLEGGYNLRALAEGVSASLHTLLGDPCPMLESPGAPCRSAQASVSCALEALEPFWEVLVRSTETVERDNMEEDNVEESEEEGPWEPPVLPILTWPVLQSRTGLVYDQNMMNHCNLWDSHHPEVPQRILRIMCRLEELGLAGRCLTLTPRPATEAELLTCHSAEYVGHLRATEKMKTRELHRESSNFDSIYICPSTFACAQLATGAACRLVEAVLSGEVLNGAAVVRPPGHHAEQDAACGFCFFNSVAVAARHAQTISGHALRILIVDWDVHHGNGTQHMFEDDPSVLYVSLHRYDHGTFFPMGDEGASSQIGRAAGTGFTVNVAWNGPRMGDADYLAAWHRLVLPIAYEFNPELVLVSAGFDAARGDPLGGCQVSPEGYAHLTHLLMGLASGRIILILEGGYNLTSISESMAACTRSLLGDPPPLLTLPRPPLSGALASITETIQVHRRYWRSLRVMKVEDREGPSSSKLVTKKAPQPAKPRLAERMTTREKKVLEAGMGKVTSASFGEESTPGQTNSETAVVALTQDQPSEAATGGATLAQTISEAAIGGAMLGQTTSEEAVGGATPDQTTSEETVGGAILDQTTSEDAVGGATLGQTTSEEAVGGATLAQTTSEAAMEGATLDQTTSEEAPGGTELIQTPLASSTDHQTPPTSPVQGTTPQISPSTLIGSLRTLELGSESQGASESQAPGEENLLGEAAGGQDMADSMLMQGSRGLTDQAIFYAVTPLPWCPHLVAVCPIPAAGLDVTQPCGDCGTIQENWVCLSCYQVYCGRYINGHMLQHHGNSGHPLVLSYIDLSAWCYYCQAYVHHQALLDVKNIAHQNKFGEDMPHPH
In words: Inhibition of human recombinant HDAC6 using ZMAL (Z-(Ac)Lys-AMC fluorogenic substrate incubated for 90 mins by fluorescence method.

The species entered for assay [4] is Rattus norvegicus. In words: Neuroprotective activity against low serum/K+ deprivation-induced toxicity in rat CGN cells assessed as increase in cell viability at 5 to 25 uM pre-treated for 6 hrs followed by 24 hrs co-treatment with serum/K+ starvation and measured after 24 hrs by MTT assay. The assay is classed as functional, cell-based. Summed up:
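Primary rat cerebellar granule neurons were pretreated for 6 h, then cotreated for 24 h under low-serum and K+ deprivation to induce death. Viability was compared with control and deprivation-only conditions, with tacrine as reference compound.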
For orientation: Tetrazolium dyes change colour on reduction, which living cells bring about.

In assay [5] the target is T3, Histone deacetylase 8 (Homo sapiens) (UniProt Q9BY41).
T3 sequence (whole entry): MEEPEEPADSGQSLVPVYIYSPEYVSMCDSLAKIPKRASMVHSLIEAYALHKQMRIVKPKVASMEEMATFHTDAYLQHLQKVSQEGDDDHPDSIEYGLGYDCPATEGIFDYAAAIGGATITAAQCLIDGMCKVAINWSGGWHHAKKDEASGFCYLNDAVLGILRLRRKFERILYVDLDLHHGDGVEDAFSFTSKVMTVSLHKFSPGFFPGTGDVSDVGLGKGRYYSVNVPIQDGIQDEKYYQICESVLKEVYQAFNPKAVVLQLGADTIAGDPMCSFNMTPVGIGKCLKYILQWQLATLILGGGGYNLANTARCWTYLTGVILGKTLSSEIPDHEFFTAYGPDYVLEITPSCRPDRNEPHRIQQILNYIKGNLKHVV
In words: Inhibition of human recombinant HDAC8 using fluorogenic peptide p53 residues 379-382 (RHK(Ac)K(Ac)AMC) as residues at 10 uM by fluorescence method. Summed up: as §1

Assay [6] has as its target Histone deacetylase 5 (Homo sapiens) (UniProt Q9UQL6). In words: Inhibition of human recombinant HDAC5 using fluorogenic trifluoroacetyl lysine as substrate at 10 uM by fluorescence method. Put shortly: as §1

This note sets out measurements from ChEMBL document CHEMBL4433221, “Novel Sustainable-by-Design HDAC Inhibitors for the Treatment of Alzheimer's Disease” (ACS Med Chem Lett, 2019).

Molecules are shown by their SMILES. Activity calls are given as the source filed them. The calls are words filed in the database; no cut-off is given here.

Histone deacetylase 1, sequence (Q13547 whole entry, the tested form may be a part): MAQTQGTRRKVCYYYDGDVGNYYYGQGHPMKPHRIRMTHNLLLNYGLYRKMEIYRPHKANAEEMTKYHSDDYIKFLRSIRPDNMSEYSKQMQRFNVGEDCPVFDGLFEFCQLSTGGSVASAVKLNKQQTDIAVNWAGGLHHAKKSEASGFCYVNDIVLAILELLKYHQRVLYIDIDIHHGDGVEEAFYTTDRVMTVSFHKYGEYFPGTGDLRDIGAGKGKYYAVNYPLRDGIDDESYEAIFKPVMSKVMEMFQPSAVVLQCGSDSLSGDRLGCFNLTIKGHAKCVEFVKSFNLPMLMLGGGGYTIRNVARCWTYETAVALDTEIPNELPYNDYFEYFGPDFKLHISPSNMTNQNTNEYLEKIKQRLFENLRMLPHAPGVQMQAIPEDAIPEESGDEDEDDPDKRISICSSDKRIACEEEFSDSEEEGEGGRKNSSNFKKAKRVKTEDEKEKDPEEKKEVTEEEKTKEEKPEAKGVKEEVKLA
Histone deacetylase 5 (Homo sapiens), sequence (Q9UQL6 whole entry): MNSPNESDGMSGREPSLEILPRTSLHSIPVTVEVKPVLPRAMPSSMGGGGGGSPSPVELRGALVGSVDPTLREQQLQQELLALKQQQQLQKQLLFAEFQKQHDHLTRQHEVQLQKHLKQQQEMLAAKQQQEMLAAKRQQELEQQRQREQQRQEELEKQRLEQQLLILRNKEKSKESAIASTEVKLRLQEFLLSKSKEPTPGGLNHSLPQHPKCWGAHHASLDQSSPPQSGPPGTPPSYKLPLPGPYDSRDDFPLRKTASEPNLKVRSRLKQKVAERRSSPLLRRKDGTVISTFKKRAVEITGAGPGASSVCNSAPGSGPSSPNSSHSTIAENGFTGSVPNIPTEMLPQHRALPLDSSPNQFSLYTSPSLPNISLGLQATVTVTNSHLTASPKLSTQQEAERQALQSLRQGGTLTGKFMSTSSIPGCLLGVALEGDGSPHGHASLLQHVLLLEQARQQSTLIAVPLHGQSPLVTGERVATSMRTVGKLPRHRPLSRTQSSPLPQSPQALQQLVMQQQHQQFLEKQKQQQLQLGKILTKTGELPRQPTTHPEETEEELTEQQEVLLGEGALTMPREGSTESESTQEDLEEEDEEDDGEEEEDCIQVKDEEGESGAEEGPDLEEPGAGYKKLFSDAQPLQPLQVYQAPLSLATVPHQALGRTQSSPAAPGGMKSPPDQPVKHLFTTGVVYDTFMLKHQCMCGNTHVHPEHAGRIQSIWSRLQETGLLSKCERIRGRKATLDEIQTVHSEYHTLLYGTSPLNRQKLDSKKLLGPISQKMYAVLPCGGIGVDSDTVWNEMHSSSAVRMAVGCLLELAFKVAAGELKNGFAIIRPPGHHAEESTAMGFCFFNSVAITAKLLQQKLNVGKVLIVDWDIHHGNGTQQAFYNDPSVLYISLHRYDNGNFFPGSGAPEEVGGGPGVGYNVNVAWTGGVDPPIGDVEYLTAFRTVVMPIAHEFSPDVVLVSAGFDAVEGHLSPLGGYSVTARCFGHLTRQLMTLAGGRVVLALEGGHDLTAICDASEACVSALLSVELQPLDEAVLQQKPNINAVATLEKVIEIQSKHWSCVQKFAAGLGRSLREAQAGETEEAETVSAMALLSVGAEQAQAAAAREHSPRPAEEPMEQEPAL

`COc1cccc(CCCCCCCC(=O)NO)c1`: the inhibition entry in assay [1], in assay [5] and in assay [6] was “inactive” each time. In addition, in assay [2], the inhibition result was “Active”. In addition, the IC50 in assay [3] came to 190 nM. In assay [4], the outcome was inactive.

As to `COC(=O)c1c(CCCCCCCC(=O)NO)cccc1OC`, the inhibition result in assay [1], in assay [5] and in assay [6] was “inactive” each time. Besides, in assay [2], the inhibition entry was “Active”. For the same compound, the IC50 in assay [3] was determined as 215 nM. Also, in assay [4], the outcome was inactive.

For orientation: IC50 means the point on the concentration scale where inhibition reaches its midpoint.
